CHO parental Ca: signal in parental CHO cells, OX1R antagonist counter-screen; parental CHO-K1, ATP-induced calcium, Fluo-8 fluorescence; inhibition, % at 5.6 µM; 330,000 tested, 0.63% active;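 active = inhibition above that plate's mean sample inhibition plus 3 SD, cut at about 26% in these data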;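 also: 0% = ATP-challenged DMSO wells and 100% = DMSO wells without ATP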
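Assay system: parental CHO cells; Read-out basis: percent inhibition of ATP-evoked calcium rise, normalized to controls; Benchmarks: ATP and no-ATP DMSO wells; Compound dosing: single nominal dose of 5.6 µM per compound; Signal: Fluo-8 calcium dye fluorescence; Also added: ATP as calcium-mobilizing challenge; Repeats: singlicate.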
TAAR1 ag: human TAAR1 agonism. activation, % at 3 µM. Q96RJ0. 360,000 tested, 0.99% active. CHO RD-HGA16 TAAR1, Fluo-8 calcium fluorescence; vehicle wells 0%, saturating PEA agonist 100%. AID 624467;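 active = activation above the mean activation of all test compounds in the run plus 3 SD, cut at about 38% in these data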
Target sequence (Q96RJ0 whole entry, looked up): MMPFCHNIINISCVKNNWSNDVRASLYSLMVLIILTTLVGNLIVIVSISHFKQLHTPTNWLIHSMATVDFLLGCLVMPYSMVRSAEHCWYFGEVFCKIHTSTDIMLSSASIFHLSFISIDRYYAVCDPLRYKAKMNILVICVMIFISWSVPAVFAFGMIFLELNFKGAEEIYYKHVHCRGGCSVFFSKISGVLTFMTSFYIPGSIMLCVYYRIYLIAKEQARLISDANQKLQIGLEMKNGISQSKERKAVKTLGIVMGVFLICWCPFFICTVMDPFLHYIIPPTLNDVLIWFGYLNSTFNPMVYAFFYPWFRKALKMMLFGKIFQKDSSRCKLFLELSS
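Assay system: CHO-derived RD-HGA16 cells with stable Gα16 and human TAAR1; timing: 17-24 h seeding, 75 min 37 °C dye, 30 min RT; read-out: % activation from peak over basal fluorescence ratio, DMSO-to-PEA scaled; measured by: kinetic Fluo-8 calcium fluorescence; benchmarks: low control DMSO, high control PEA (EC100); doses: 3 µM single concentration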
OX1R antag-1: antagonists of human orexin 1 receptor (OX1R); inhibition, % at 6.6 µM; 330,000 tested, 1.8% active; O43613; OX1R-expressing cells, FRET antagonist read-out; in the data active = inhibition mostly above about 38%, no sharp cut-off; inactive = mostly below about 40%;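 also: 0% = agonist challenge alone and 100% = reference antagonist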
GPR7 antag: human neuropeptides B/W receptor 1 antagonism; P48145; GPR7-expressing cells, fluorescence antagonist assay; inhibition, % at 4.4 µM; 290,000 tested, 1.1% active; in the data active = inhibition above about 16%, passing the limit was not always enough;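 also: cells stimulated with the agonist NPW; 0% = agonist with vehicle and 100% = vehicle without agonist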
Target sequence (P48145 whole entry, looked up): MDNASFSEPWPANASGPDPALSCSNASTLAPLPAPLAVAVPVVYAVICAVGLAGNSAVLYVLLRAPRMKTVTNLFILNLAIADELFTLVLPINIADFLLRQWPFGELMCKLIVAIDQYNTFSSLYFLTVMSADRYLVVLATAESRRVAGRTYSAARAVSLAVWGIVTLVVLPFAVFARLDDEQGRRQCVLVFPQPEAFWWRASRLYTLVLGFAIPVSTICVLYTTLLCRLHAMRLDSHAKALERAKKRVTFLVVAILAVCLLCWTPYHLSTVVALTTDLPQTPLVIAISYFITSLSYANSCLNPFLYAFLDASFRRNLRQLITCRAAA
TAAR1 antag: human TAAR1 antagonism; Q96RJ0; 360,000 tested, 1.5% active; inhibition, % at 3 µM; CHO RD-HGA16 TAAR1, Fluo-8 calcium fluorescence, antagonist;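 active = inhibition above a per-plate cutoff, the mean inhibition of test compounds on that plate plus 3 SD, cut at about 49% in these data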;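 also: 0% = DMSO plus EC80 beta-PEA response and 100% = DMSO alone without agonist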
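Test system – hTAAR1-expressing CHO RD-HGA16 cells, Gα16-coupled · Reagent – β-PEA at EC80 concentration, post-compound challenge · Compound dosing – 3 µM, single point · Timing – 140 s kinetic read after compound, 140 s after agonist · Detection – Fluo-8 intracellular calcium dye fluorescence, real-time kinetic reads · Control set – DMSO and EC80 PEA controls · Repeats – n of 1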
OX1R antag-2: human HCRTR1 antagonism | O43613 | CHO/OX1R cells, Fluo-8 calcium fluorescence, orexin A | inhibition, % at 5 µM | 330,000 tested, 0.43% active | AID 434989;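 active = inhibition above its plate's threshold, mean inhibition of all tested compounds on the plate plus 3 SD, cut at about 37% in these data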;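 also: 0% = orexin A challenge wells and 100% = SB-334867-A antagonist wells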
GPR7 antag cf: confirmation of human GPR7 antagonists. shares compounds with GPR7 antag. GPR7-expressing cells, calcium fluorescence antagonist mode. inhibition, % at 4.4 µM. 2,400 tested, 52% active. AID 1952; in the data active = inhibition above about 24%;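 also: stimulated with the GPR7 agonist NPW; 0% = agonist plus vehicle and 100% = vehicle alone without agonist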
MCHR1 antag: MCHR1 (human) antagonism in GPR7 counter-screen. shares compounds with GPR7 antag. MCHR1-expressing cells, fluorescence antagonist assay. inhibition, % at 4.4 µM. 2,400 tested, 62% active; in the data active = inhibition above about 22%;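 also: 0% = vehicle with agonist and 100% = vehicle without agonist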
Starred values were filed as active, the others as inactive; / = no result shown. Only some compounds are listed: those with a hit (about 4.5% of all), similar ones and a draw of the others.

SMILES	CHO parental Ca	TAAR1 ag	OX1R antag-1	GPR7 antag	TAAR1 antag	OX1R antag-2	GPR7 antag cf	MCHR1 antag
CCc1ccc(CSc2nccn2-c2ccccc2)cc1	-17	25	28	27*	27	-8	-9	40*
CCCCCC1CC(CC(=O)Nc2ccc([N+](=O)[O-])cc2)OC1=O (stereo unspecified)	-9	3	8	25*	-26	-23	9	42*
CCOC(=O)c1[nH]c2ccc(OC)cc2c1NS(=O)(=O)c1ccc(OC)cc1OC	-8	3	11	22*	-2	-8	32*	21
Cc1coc2cc3oc(=O)c(CCC(=O)NCCN4CCOCC4)c(C)c3cc12	-2	2	9	6	14	0	/	/
CCCCn1c(N)c(N(CCOC)C(=O)Cn2c(=O)oc3ccccc32)c(=O)[nH]c1=O	-1	1	15	/	-15	-7	/	/
Cc1cc2nncn2c(Cc2ccccc2)n1	0	7	2	-6	-9	-12	/	/
O=C(Nc1nccs1)[C@@H]1CCCN1S(=O)(=O)c1ccc(Cl)cc1	-12	2	32	/	-17	15	/	/
O=C(Nc1ccc(S(=O)(=O)Nc2ccc(F)cc2)cc1)c1ccc(CN2CCOCC2)cc1	15	15	28	30*	23	14	66*	77*
COc1cc(/C=N/NC(=O)c2cccc(C(=O)N/N=C/c3ccc(O)c(OC)c3)n2)ccc1O	/	-1	/	-15	-7	/	/	/
COc1ccc(C2=NN(Cc3c(F)cccc3Cl)C(=O)CC2)cc1	-19	5	7	-14	-23	-26	/	/
COc1ccccc1Cn1c(=S)[nH]c2cc(C(=O)N3CCC(C(N)=O)CC3)ccc2c1=O	-10	3	16	25*	-20	-9	7	12
CN(C)c1ccc(/C=C(\C#N)C(=O)Nc2nc3c(s2)CCN(Cc2ccccc2)C3)cc1	0	24	3	26*	41	23	33*	31*
C[C@H]1CC[C@H]2C(=O)N3[C@H](c4ccccc4Br)[C@@H](C)CC[C@H]3C(=O)N2[C@@H]1c1ccccc1Br	23	/	75*	29*	/	39	57*	59*
COc1ccc(-c2cc(C)no2)cc1S(=O)(=O)N1CCOc2ccccc21	-13	-1	17	23*	-10	0	13	18
CCOC(=O)C1=C(C(=O)OCC)C2N(Cc3ccc(C#N)cc3)c3ccccc3[C@@]23C[C@@H](C(=O)OC)N(S(=O)(=O)c2c(C)noc2C)C3=N1 (stereo partly specified)	/	0	/	/	7	/	/	/
Cc1nnc(SCC(=O)NC2CCS(=O)(=O)C2)n1-c1ccccc1 (stereo unspecified)	-2	5	15	25*	-15	-9	-10	12
CCC(=O)Nc1cccc(-c2nnc(-c3ccccc3)o2)c1	-20	7	21	/	12	-8	/	/
Cc1cc(Oc2cccnc2)ccc1NC(=O)Cc1c(C)[nH]c2ccccc12	/	-2	/	/	13	/	/	/
COc1ccc2c(c1)C(C)=CC(C)(C)N2S(=O)(=O)c1ccc(NC(C)=O)cc1	4	15	11	24*	28	-12	32*	44*
COc1ccc(-c2noc(COc3ccc4ccccc4c3Br)n2)cc1OC	-3	1	4	21*	-1	4	-3	-5
O=[N+]([O-])c1cc2c(ccc3occc32)o1	/	-2	/	/	2	/	/	/
Cc1nn(-c2ccc(NC(=O)c3ccncc3)cc2)c(C)c1Cl	/	19	/	32*	38	/	52*	65*
COC(=O)C1=C(N)Oc2cc(N(C)C)ccc2C1c1ccccc1OC (stereo unspecified)	-16	13	17	25*	-7	-22	9	33*
CC(C)n1c(SCC(=O)c2ccc3c(c2)OCCO3)nc2c1c(=O)n(C)c(=O)n2C	7	1	21	/	-1	-10	/	/
CSc1ccccc1C(=O)NCCCn1ccnc1	-4	0	7	-14	3	3	/	/
SMILES	CHO parental Ca	TAAR1 ag	OX1R antag-1	GPR7 antag	TAAR1 antag	OX1R antag-2	GPR7 antag cf	MCHR1 antag
Cc1cc(C)c(CSc2ncc(-c3ccc([N+](=O)[O-])cc3)[nH]2)c(C)c1	40*	7	91*	42*	60*	40*	68*	83*
O=CN(CCNc1ccccc1)c1ccccc1	/	3	/	/	-8	/	/	/
Cc1cc(C)c(-n2c(C)cc(/C=C3/NC(=O)NC3=O)c2C)c(C)c1	-24	33	29	-12	-26	-23	/	/
COc1cc2c(=O)[nH]c3cc([N+](=O)[O-])ccc3c2cc1[N+](=O)[O-]	/	0	/	/	-20	/	/	/
CCn1c(SCC(=O)c2c[nH]c3ccccc23)nnc1-c1cccs1	-16	15	39	-1	24	12	/	/
O=C(Cc1ccc(-n2cccc2)cc1)N1CCN(c2ccccc2F)CC1	-23	1	12	27*	0	-20	5	8
Cc1noc(C)c1CSCC(=O)N1CCN(c2ccc(F)cc2)CC1	-4	15	18	0	6	-20	/	/
CC1(C)NC(=O)N(CC(=O)OCC(=O)Nc2sccc2C#N)C1=O	-1	6	11	0	12	-4	/	/
COc1ccc(-c2oc(=O)c3cc(OC)c(OC)cc3c2-c2cc(F)cc(OC)c2)cc1	-32	0	6	/	11	-18	/	/
CC(=O)c1ccc(NC(=O)COC(=O)CCN2C(=O)c3cccc([N+](=O)[O-])c3C2=O)cc1	-7	2	8	-2	-4	-30	/	/
COc1ccc(C(C#N)=Cc2ccc(N(C)CCC#N)cc2)cc1	/	4	/	/	35	/	/	/
CCOc1ccc(S(=O)(=O)N(C)CC(=O)NCc2ccco2)cc1	-6	3	14	-7	-16	-13	/	/
O=C(O)Cc1cn(-c2ccccc2)nc1-c1ccccc1	-17	0	16	-19	-10	2	/	/
O=C(c1cccc(F)c1)N1CCN(c2cccc(C(F)(F)F)c2)CC1	-16	2	2	-3	-2	-12	/	/
Cc1ccccc1-c1nnn(CC(=O)NC(=O)NC2CCCC2)n1	-7	18	6	/	-34	-24	/	/
Cc1cc(C)c(S(=O)(=O)N(C)CC(=O)NCc2ccncc2)c(C)c1	-10	2	17	27*	-1	-30	5	0
CC(NCCC1(Cc2ccccc2Cl)CCOC(C)(C)C1)c1cccs1 (stereo unspecified)	-29	6	5	28*	-28	-41	31*	20
COc1ccc(Br)c(C(=O)NC2CCCC2)c1	-9	0	20	22*	6	3	-9	2
